The values that follow come from ChEMBL document CHEMBL1133106, “Synthesis and evaluation of peptidomimetics as selective inhibitors and active site probes of nitric oxide synthases” (J Med Chem, 2000).

Non-standard residues stand in square brackets, D forms with d. Residues, ends and D or L forms follow the SMILES beside them. *: point of attachment. Arg(NO2) = N=C(NCCC[C@H](N)C(=O)O)N[N+](=O)[O-]; NMeDab = CN[C@@H](CCN)C(=O)O; Orn = NCCC[C@H](N)C(=O)O; Dab = NCC[C@H](N)C(=O)O; Cbz = O=C(OCc1ccccc1)*; OtBu = CC(C)(C)O*

The target of test [1] is T1, Nitric oxide synthase, inducible (Mus musculus, UniProt P29477).
T1 sequence (P29477 whole entry): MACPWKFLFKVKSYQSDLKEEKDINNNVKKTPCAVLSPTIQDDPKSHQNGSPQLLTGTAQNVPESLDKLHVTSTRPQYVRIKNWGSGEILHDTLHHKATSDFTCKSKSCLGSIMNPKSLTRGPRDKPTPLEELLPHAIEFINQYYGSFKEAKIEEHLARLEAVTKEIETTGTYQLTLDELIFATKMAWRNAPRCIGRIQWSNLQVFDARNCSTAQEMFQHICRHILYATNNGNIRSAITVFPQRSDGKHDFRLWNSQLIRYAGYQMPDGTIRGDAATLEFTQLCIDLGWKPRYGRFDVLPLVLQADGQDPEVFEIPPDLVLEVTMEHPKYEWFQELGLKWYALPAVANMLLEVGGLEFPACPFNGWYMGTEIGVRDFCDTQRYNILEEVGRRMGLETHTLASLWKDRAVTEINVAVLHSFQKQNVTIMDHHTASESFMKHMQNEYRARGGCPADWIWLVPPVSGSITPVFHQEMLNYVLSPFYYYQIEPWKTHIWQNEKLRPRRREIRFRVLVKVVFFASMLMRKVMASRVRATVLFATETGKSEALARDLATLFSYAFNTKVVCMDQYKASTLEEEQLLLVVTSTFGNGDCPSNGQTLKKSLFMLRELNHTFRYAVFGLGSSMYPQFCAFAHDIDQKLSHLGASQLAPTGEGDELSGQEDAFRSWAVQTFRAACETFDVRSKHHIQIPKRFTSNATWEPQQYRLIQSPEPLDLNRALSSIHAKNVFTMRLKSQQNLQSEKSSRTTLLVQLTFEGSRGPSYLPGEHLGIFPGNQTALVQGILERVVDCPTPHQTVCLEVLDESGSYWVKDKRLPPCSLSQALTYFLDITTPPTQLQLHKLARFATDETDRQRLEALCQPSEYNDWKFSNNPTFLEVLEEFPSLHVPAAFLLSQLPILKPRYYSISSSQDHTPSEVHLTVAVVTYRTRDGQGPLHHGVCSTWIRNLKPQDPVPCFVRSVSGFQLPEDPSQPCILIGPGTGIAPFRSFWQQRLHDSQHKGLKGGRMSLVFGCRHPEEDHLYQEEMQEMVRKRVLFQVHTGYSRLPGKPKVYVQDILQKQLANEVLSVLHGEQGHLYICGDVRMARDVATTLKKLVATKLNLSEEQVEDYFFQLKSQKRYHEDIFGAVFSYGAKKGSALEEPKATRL

In another test the target is T2, Nitric oxide synthase 3 (Bos taurus, UniProt P29473).
T2 sequence (P29473 whole entry): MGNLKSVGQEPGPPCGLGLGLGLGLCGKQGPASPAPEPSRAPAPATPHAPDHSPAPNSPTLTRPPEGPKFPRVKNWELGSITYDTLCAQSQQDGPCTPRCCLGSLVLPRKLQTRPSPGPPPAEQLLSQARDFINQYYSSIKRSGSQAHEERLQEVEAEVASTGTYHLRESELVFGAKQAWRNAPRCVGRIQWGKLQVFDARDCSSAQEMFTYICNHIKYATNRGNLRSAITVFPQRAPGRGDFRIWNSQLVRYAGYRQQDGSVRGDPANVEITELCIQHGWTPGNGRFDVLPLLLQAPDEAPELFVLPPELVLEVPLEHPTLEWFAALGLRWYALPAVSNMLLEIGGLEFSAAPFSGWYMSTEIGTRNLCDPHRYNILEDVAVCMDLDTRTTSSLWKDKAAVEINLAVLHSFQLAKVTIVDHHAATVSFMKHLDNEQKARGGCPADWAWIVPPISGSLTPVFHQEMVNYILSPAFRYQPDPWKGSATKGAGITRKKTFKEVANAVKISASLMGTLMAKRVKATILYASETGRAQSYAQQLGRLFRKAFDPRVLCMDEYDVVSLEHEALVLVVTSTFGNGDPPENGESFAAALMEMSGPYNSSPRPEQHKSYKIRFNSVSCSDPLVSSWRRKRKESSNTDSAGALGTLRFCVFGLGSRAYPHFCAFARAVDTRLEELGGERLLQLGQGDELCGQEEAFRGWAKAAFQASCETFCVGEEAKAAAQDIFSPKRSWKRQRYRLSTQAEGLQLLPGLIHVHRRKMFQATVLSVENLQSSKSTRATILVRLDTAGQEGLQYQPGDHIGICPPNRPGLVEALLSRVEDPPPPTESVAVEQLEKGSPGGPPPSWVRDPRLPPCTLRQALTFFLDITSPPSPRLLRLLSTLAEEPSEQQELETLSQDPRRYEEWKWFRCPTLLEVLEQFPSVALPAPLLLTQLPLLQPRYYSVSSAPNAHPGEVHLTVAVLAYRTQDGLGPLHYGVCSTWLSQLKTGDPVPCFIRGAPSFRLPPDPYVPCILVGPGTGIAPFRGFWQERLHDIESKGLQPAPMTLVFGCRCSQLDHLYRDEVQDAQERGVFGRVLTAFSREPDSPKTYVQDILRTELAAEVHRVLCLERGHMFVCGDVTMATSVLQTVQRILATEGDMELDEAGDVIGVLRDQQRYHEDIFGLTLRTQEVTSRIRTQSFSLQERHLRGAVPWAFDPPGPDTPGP

The nature of test [2]: Ratio of binding affinity of eNOS to nNOS. The method, boiled down: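 Ratio of apparent Ki values (eNOS Ki over nNOS Ki). Recombinant bovine eNOS and nNOS were isolated from E. coli expression. NO formation was followed by the hemoglobin capture assay with 10 µM L-arginine and at least three inhibitor concentrations.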
Test [3] is described as follows: Binding affinity against bovine brain nNOS (neuronal).

As a reminder, the Ki is the dissociation constant of the complex between target and ligand, obtained from inhibition or displacement. Lower therefore signals a stronger hold on the target. Consider `CN(C(=O)[C@@H](N)CCCNC(=N)N[N+](=O)[O-])[C@@H](CCN)C(N)=O` (H-[Arg(NO2)]-[NMeDab]-NH2), for which the Ki in test [1] turned out to be 340 µM; at Nitric oxide synthase 3, 95 µM. For `N=C(NCCC[C@H](N)C(=O)NCCN)N[N+](=O)[O-]`, the Ki in test [1] was 100 µM; on Nitric oxide synthase 3 it was 199 µM. Turning to `N=C(NCCC[C@H](N)C(=O)NCCCN)N[N+](=O)[O-]`, the Ki in test [1] came to 118 µM; on Nitric oxide synthase 3, 213 µM. On to `NCC[C@H](NC(=O)[C@@H](N)CCC/N=C(\N)N[N+](=O)[O-])C(=O)O` (H-[Arg(NO2)]-[Dab]-OH), for which the Ratio in test [2] is 3.5. With `CC(C)(C)OC(=O)[C@H](CCN)NC(=O)[C@@H](N)CCCNC(=N)N[N+](=O)[O-]` (H-[Arg(NO2)]-[Dab]-OtBu), the Ki in test [1] was found to be 413 µM; at Nitric oxide synthase 3, 288 µM. On to `COC(=O)[C@H](CCN)NC(=O)[C@@H](N)CCC/N=C(\N)N[N+](=O)[O-]` (H-[Arg(NO2)]-[Dab]-OMe), for which, in test [2], the Ratio is 798.

`NCCCC[C@H](NC(=O)[C@@H](N)CCC/N=C(\N)N[N+](=O)[O-])C(N)=O` (H-[Arg(NO2)]-Lys-NH2) came in with a Ki in test [3] of 0.45 µM.

Turning to `N=C(NCCC[C@H](N)C(=O)N(CCN)CC(N)=O)N[N+](=O)[O-]`, the values for the Ki (in test [1]; at Nitric oxide synthase 3) were 760 µM and 55.5 µM, respectively.

`NCCCNC(=O)[C@@H](N)CCC/N=C(\N)N[N+](=O)[O-]`: in test [2], the Ratio is 163. For `NCCC[C@H](NC(=O)[C@@H](N)CCC/N=C(/N)N[N+](=O)[O-])C(N)=O` (H-[Arg(NO2)]-[Orn]-NH2), in test [3], the affinity corresponds to a Ki of 0.33 µM. As for `CN(C(=O)[C@@H](N)CCC/N=C(\N)N[N+](=O)[O-])[C@@H](CCCN)C(N)=O`, the Ki in test [1] is 1300 µM; at Nitric oxide synthase 3, 623 µM. In test [2], the Ratio worked out at 135.

As for `NCCCN(CC(N)=O)C(=O)[C@@H](N)CCC/N=C(\N)N[N+](=O)[O-]`, the Ratio in test [2] is 3.5.

Consider `COC(=O)[C@H](CCN)NC(=O)[C@@H](N)CCCNC(=N)N[N+](=O)[O-]` (H-[Arg(NO2)]-[Dab]-OMe), for which the Ki in test [1] came out at 27 µM; on Nitric oxide synthase 3 it was 463 µM. Regarding `NCCN(CC(N)=O)C(=O)[C@@H](N)CCC/N=C(\N)N[N+](=O)[O-]`, the Ratio in test [2] is 3. Consider `CC(=O)N[C@@H](CCC/N=C(\N)N[N+](=O)[O-])C(=O)N[C@@H](CCN)C(N)=O` (Ac-[Arg(NO2)]-[Dab]-NH2), for which the Ratio in test [2] turned out to be 9. For `CN(C(=O)[C@@H](N)CCC/N=C(\N)N[N+](=O)[O-])[C@@H](CCCCN)C(N)=O`, the Ki in test [1] was determined as 1900 µM; on Nitric oxide synthase 3 it was 631 µM. Further, the Ratio in test [2] amounted to 86. Turning to `CN(C(=O)[C@@H](N)CCC/N=C(\N)N[N+](=O)[O-])[C@@H](CCN)C(N)=O`, the Ratio in test [2] came out at 40. On the same count and under the same terms, under `NCCCCNC(=O)[C@@H](N)CCC/N=C(\N)N[N+](=O)[O-]` stands 200. With `NCC[C@H](NC(=O)[C@H](CCC/N=C(\N)N[N+](=O)[O-])NC(=O)OCc1ccccc1)C(N)=O` (Cbz-[Arg(NO2)]-[Dab]-NH2), the Ratio in test [2] was determined as 16. `CC(C)(C)OC(=O)[C@H](CCN)NC(=O)[C@@H](N)CCC/N=C(\N)N[N+](=O)[O-]` (H-[Arg(NO2)]-[Dab]-OtBu): the Ratio in test [2] was 28. Take `N=C(NCCC[C@H](N)C(=O)N(CCCN)CC(N)=O)N[N+](=O)[O-]`: the Ki in test [1] came to 1000 µM; on Nitric oxide synthase 3, 108 µM.

Regarding `N=C(NCCC[C@H](NC(=O)OCc1ccccc1)C(=O)N[C@@H](CCN)C(N)=O)N[N+](=O)[O-]` (Cbz-[Arg(NO2)]-[Dab]-NH2), the figures for the Ki (in test [1]; on Nitric oxide synthase 3) were 1600 µM and 827 µM, respectively. `NCCNC(=O)[C@@H](N)CCC/N=C(\N)N[N+](=O)[O-]`: the Ratio in test [2] is 368. As for `N=C(NCCC[C@H](N)C(=O)N[C@@H](CCN)C(=O)O)N[N+](=O)[O-]` (H-[Arg(NO2)]-[Dab]-OH), the values for the Ki (in test [1]; on Nitric oxide synthase 3) were 1210 µM and 98 µM, respectively.

For the molecule `NCCCCN(CC(N)=O)C(=O)[C@@H](N)CCC/N=C(\N)N[N+](=O)[O-]`, the values for the Ki (in test [1]; at Nitric oxide synthase 3) were 1100 µM and 197 µM, respectively. The Ratio in test [2] was found to be 4. With `CC(=O)N[C@@H](CCCNC(=N)N[N+](=O)[O-])C(=O)N[C@@H](CCN)C(N)=O` (Ac-[Arg(NO2)]-[Dab]-NH2), the results for the Ki (in test [1]; on Nitric oxide synthase 3) were 2600 µM and 263 µM, respectively. In the same order, the values of `N=C(NCCC[C@H](N)C(=O)NCCCCN)N[N+](=O)[O-]` are 108 µM and 70 µM.
